Activity, IC50 and MIC data for five compounds are collected here from ChEMBL document CHEMBL1150115, “Bioactive abietane and seco-abietane diterpenoids from Salvia prionitis” (J Nat Prod, 2002).

≈ marks a conversion by molar mass, not a printed value. Calls of active or inactive are those of the source.

The IC50 is the concentration that inhibits the measured activity by half. As a reminder, the MIC is the smallest concentration in the dilution series that meets the test's criterion for growth inhibition.

One assay deals with SGC-7901. In words: Cytotoxicity against human SGC7901 cells after 48 hr by MTT assay. Type of assay: functional, cell-based. On the technique in general: Formazan colour is commonly taken as a measure of viable cells.
The test system of a further assay is MKN-28. In words: Cytotoxicity against human MKN28 cells after 48 hr by MTT assay. Type of assay: functional, cell-based.
For a further assay, the system named is HL-60. In words: Cytotoxicity against human HL60 cells after 48 hr by MTT assay. The assay is classed as functional, cell-based.
The test system of a further assay is Micrococcus luteus. In words: Antibacterial activity against Micrococcus luteus after 18 hrs by microdilution assay. Type of assay: functional. In outline: (§1)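 Broth microdilution in Mueller-Hinton broth, with cells at a set final CFU/mL density. Compounds dissolved in DMSO. Incubation at 37 °C for 18 h under aerobic conditions. Blank controls received a limited amount of DMSO under the same conditions. Read-out is MIC.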

In another assay the test system is Staphylococcus aureus. In words: Antibacterial activity against Staphylococcus aureus after 18 hrs by microdilution assay. The assay is classed as functional. The method, boiled down: as §1
For orientation: Broth dilution looks for growth in wells or tubes with falling amounts of substance.

The next assay addresses T1, DNA topoisomerase 1 (Mus musculus, UniProt Q04750).
T1 sequence (Q04750 whole entry): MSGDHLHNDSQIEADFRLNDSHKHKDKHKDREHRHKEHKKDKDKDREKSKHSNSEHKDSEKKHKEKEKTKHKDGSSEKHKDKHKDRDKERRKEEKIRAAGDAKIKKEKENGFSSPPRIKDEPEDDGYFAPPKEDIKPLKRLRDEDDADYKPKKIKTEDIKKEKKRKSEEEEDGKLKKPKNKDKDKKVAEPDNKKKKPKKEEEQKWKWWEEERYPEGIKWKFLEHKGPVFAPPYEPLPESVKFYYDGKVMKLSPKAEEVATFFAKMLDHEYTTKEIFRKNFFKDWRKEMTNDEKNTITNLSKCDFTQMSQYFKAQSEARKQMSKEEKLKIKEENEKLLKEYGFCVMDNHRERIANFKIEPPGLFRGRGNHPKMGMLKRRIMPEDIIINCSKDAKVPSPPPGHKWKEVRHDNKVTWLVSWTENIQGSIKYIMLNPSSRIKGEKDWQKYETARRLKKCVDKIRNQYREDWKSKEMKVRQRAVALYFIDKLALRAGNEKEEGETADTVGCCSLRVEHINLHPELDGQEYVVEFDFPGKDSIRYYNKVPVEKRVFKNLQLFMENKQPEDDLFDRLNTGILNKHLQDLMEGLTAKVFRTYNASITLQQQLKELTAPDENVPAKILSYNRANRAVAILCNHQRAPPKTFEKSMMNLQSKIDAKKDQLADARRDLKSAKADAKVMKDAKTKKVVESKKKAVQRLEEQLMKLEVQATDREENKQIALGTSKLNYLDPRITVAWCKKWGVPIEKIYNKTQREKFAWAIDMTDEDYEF
In words: Inhibition of topoisomerase 1 extracted from mouse EAC cells assessed as inhibition of Escherichia coli pBR322 relaxation. Type of assay: cell-free, Ehrlich.

On to `Cc1ccc2cc(C(C)C)c(O)c3c2c1C(=O)OC3=O`, for which the outcome in the assay with SGC-7901, in the assay with MKN-28 and in the assay on HL-60 was inactive.

Take `Cc1ccc2c(c1CCC(=O)C(C)(C)O)C(=O)C(=O)C(C(C)C)=C2`: the IC50 in the assay with SGC-7901 (SGC-7901, 48 h) amounted to 200 nM; in the assay with MKN-28 (MKN-28, 48 h) it was 300 nM; in the assay with HL-60 (HL-60, 48 h) it was 4600 nM.

Take `C=C(C)C1CCc2c(C)ccc3c2[C@]1(O)C(=O)C(C(C)C)=C3` (some centres not stated): the result in the assay with SGC-7901, with MKN-28 and in the assay on HL-60 was inactive.

In the case of `CC(C)C1=CC(=O)C([C@@]2(C)CCCC(C)(C)[C@@H]2CC=O)=CC1=O`, the MIC stood at 15 µM (≈ 4.75 µg/mL) against Micrococcus luteus and 20 µM (≈ 6.33 µg/mL) in the assay on Staphylococcus aureus.

Take `Cc1ccc2c(c1CCCC(C)(C)O)C(=O)C(=O)C(C(C)C)=C2`: the half-maximal inhibitory concentration (IC50) on DNA topoisomerase 1 is 800 nM.
